Hits are enriched below; roughly 2.4% of the tested compounds scored in any of these assays.
m5-HT2A agonist – activates the mouse 5-HT2A serotonin receptor; P35363; CHO-K1 mHTR2A beta-arrestin complementation, luminescence; percent of 30 µM serotonin response; activation, % at 7.6 µM; hit rate 0.66% among 360,000; AID 624169;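 active means activation above a run cutoff, the mean activation of all tested compounds plus 3 SD, cut at about 14% in these data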;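 further: 0% = plate median of compound wells and 100% = 30 µM serotonin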
SR-BI DiI-HDL act – activators of SR-BI mediated HDL lipid uptake; hit rate 0.096% among 320,000; AID 504775; activation, % at 12.5 µM; CHO ldlA[mSR-BI] cells, DiI-HDL uptake fluorescence, 3 h; 100 = double the neutral-control signal;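 active means mean replicate activation of at least 60% and every replicate at or above 60%; inconclusive means mean or all-replicate condition met, but not both; inactive means mean below 60% and not all replicates reaching 60%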;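 further: 0% = median plate neutral-control signal and 100% = twice that signal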
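Material – SR-BI-overexpressing, LDLR-lacking CHO cells · Medium – BSA-supplemented, HEPES-buffered Ham's F12, pH 7.4 · Doses – single concentration · Times – compound with DiI-HDL co-incubation, 3 h at 37 °C · Measured by – bottom-read fluorescence, 550/595 nm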
beta cell repl – inducers of beta-cell replication in MIN6 cells. proliferation, % at 10 µM. MIN6 cells proliferation, ATPlite luminescence, 48 h; cells starved in 0.2% serum; 100% = growth in 10% serum. hit rate 0.29% among 330,000;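 active means compounds whose signal lies at least 3.5 SD above the mean of all wells on their plate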;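 further: 0% = DMSO-treated cells in low-serum medium and 100% = 10% serum control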
Calb FLC – affects C. albicans growth with fluconazole; growth inhibition, % (concentration not given with the values); C. albicans CaCi-2 + fluconazole, Alamar Blue growth, 48 h; hit rate 0.57% among 300,000;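 active means growth inhibition above about 58% in most replicates, limit read from the data, passing the limit was not always enough; inconclusive means exactly half the replicates above a set limit; inactive means most replicates below a set limit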;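 further: all wells also contain fluconazole at 8 µg/ml as a sub-toxic cotreatment; 0% = median of DMSO wells and 100% = median of geldanamycin control wells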
Ins promoter up – MIN6 insulin promoter up-regulation | AID 1625 | z-score at 5 µM | hit rate 0.3% among 190,000 | MIN6 insulin promoter-GFP reporter, high-content imaging; stronger effect = higher value;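 active means z-score above 3 at 5 µM with at least 500 cells counted in the well; inconclusive means wells under 500 cells, flagged as cytotoxic or low count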
SR-BI DiI inh – inhibitors of mouse SR-BI mediated HDL lipid uptake. AID 488896. ldlA[mSR-BI] CHO cells, DiI-HDL uptake fluorescence, 3 h. inhibition, % at 12.5 µM. Q61009. hit rate 0.96% among 320,000;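 active means mean replicate inhibition of at least 70% and a set share of replicates each scoring 70 or more; inconclusive means meets just one of the two criteria; inactive means fails both criteria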;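 further: 0% = median of neutral control wells and 100% = median of positive control wells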
Target sequence (Q61009 whole entry, looked up): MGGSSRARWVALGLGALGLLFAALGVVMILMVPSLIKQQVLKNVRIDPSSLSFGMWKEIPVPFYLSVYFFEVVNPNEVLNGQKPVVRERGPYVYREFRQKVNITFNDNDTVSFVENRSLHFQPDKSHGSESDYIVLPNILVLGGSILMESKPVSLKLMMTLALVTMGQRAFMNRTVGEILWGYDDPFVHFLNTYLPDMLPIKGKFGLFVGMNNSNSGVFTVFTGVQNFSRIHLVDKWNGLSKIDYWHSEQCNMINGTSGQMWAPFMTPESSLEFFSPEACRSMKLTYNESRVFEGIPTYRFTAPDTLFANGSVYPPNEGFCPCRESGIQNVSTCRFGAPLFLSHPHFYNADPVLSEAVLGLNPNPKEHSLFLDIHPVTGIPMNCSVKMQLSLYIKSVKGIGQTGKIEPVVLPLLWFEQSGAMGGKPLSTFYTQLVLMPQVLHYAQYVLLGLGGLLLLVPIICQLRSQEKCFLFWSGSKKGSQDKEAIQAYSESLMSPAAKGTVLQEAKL
* = called active by the depositor; ? = inconclusive; nt = not tested or not shown.

SMILES | m5-HT2A agonist | SR-BI DiI-HDL act | beta cell repl | Calb FLC | Ins promoter up | SR-BI DiI inh
COc1cccc(NC(=O)c2cc(-c3cccnc3)nc3c(Cl)cccc23)c1 | 2.7 | -82.3 | -2.2 | 10.5 | -0.11 | 82.3*
CC1=C(/C=C/C(C)=C/C=C/C(C)=C\C(=O)O)C(C)(C)CCC1 | -4.9 | -1.9 | -5.9 | nt | nt | 1.9
C/C(=N\NC(=O)COc1ccccc1[N+](=O)[O-])c1cccc(NC(=O)c2ccncc2)c1 | -3.3 | -80.7 | -2.5 | 10.9 | nt | 80.7*
COc1ccccc1N1CCN(Cc2cc(Br)c(O)c3ncccc23)CC1 | -1.5 | -33.4 | -6.8 | 88.3* | -0.6 | 33.4
CC(=O)OC1CCC2(C)C(CCC3C2CC(OC(C)=O)C2(C)C3C[C@@H]3O[C@]4(CC[C@@H](C)CO4)[C@@H](C)C32)C1 (some centres not stated) | nt | nt | -5.9 | 0.3 | nt | nt
CCOc1ccc(Oc2ccc(NC(=O)CSc3nncn3C)cc2)cc1 | -1.6 | 2.0 | -3.5 | nt | nt | -2.0
O=C(NNC(=S)NC1CCCCC1)c1ccccc1O | 2.0 | -117.7 | -5.5 | -1.3 | 0.38 | 117.7*
CCc1nc2ccc(C(=O)NCc3ccc4c(c3)OCO4)cn2c1N(C)Cc1cccs1 | -0.3 | nt | nt | nt | nt | nt
Cc1ccc(N2CC(C(=O)NCc3n[nH]c(=O)c4ccccc34)CC2=O)cc1 (configuration not stated) | 1.8 | -2.2 | 4.7 | nt | nt | 2.2
Cc1ccccc1C(=O)Nc1cccc(NC(=O)c2ccc(F)cc2)c1 | -4.2 | -78.8 | -1.7 | 13.6 | nt | 78.8*
O=C(CSc1nc2ccccc2o1)NCc1ccc2c(c1)OCO2 | -7.9 | 6.7 | -3.2 | -8.7 | 0.63 | -6.7
c1ccc(CN2CCN(c3ncnc4c3[nH]c3ccccc34)CC2)cc1 | 23.8* | -21.0 | -7.0 | 14.3 | -1.99 | 21.0
C[n+]1c2n(c3ccccc31)N=C(c1ccc(-c3ccccc3)cc1)CS2 | -7.2 | -13.4 | -5.8 | 102.8* | ? | 13.4
O=C(/C=C/c1ccccc1)Nn1c(-c2cccs2)nc2ccccc2c1=O | 3.5 | 10.2 | -3.9 | 94.8* | 0.71 | -10.2
O=C(COC(=O)Cc1c(Cl)cccc1Cl)Nc1ccc(OC(F)(F)F)cc1 | -0.1 | nt | -1.2 | -6.9 | -0.21 | nt
NC(CCc1ccccc1)c1csc(NC(=O)Nc2cccc(C(F)(F)F)c2)n1 (configuration not stated) | 1.8 | nt | nt | nt | nt | nt
O=C(C[n+]1cc(-c2ccc(Cl)cc2)n2c1CCC2)N1c2ccccc2Sc2ccccc21 | 0.3 | -9.7 | -5.6 | 107.4* | 1.4 | 9.7
O=C(c1cc([N+](=O)[O-])ccc1N1CCCCC1)N1CCc2ccccc21 | -5.8 | -75.6 | -1.7 | 15.3 | 0.37 | 75.6*
CN(C)S(=O)(=O)c1ccc(-c2csc(N/N=C/c3ccco3)n2)cc1 | 6.9 | nt | -5.0 | 5.0 | -0.3 | nt
C=CCN(CC=C)c1cnn(-c2nc3ccccc3[nH]2)c(=O)c1Cl | 6.3 | 4.4 | -2.5 | -1.1 | nt | -4.4
Nc1c(S(=O)(=O)c2cccc(Cl)c2)c2nc3ccccc3nc2n1/N=C/c1ccc(O)c(O)c1 | nt | nt | -4.9 | 85.3* | -0.9 | nt
CC1CCN(C(=O)Cn2c3ccccc3c3nc4n(c(=O)c32)CCS4)CC1 | -5.7 | 18.8 | -3.2 | 90.8* | nt | -18.8
O=C(Cn1cc([N+](=O)[O-])cn1)N1CCc2ccccc21 | 16.2* | -11.9 | -1.7 | -8.7 | -0.63 | 11.9
COc1cc2sc3ccc(-c4ccc5[nH]ccc5c4)cc3c(=O)c2cc1OC | 0.0 | -75.1 | -8.7 | -3.8 | nt | 75.1*
O=C(Nc1ccccc1N1CCN(C(=O)c2ccc(Cl)cc2)CC1)c1cccc(F)c1 | 4.5 | -73.7 | 0.2 | -1.8 | nt | 73.7*
SMILES | m5-HT2A agonist | SR-BI DiI-HDL act | beta cell repl | Calb FLC | Ins promoter up | SR-BI DiI inh
CNC(=O)C1CC(=O)N/C(=N/N=C(\C)c2cccs2)S1 (configuration not stated) | 8.5 | 10.8 | -1.2 | 14.5 | 3.72* | -10.8
CCCc1nc2ccc(NC(=O)NCCC(=O)OCC)cc2c(=O)n1Cc1ccc(Cl)cc1 | -9.2 | -71.6 | -3.1 | -0.5 | nt | 71.6*
Cc1c(C(=O)N2CCN(c3ncccn3)CC2)oc2ccc(Cl)cc12 | 7.2 | -6.6 | -2.5 | nt | nt | 6.6
COc1ccccc1Cn1c(=S)[nH]c2cc(C(=O)N3CCCC(C)C3)ccc2c1=O (configuration not stated) | -0.8 | nt | nt | nt | nt | nt
CC(C)Cc1cc(C(=O)Nc2ccccc2)c2ccccc2n1 | -3.5 | -70.2 | 0.7 | 4.6 | nt | 70.2*
Cc1ccc(C)c(NC(=O)C2(C)CC3c4ccccc4C2c2ccccc23)c1 (configuration not stated) | -0.7 | nt | -2.4 | nt | nt | nt
Cn1c(=O)c2cc(NC(=S)NC3CCCCC3)ccc2n1-c1ccccc1 | -7.4 | nt | nt | nt | nt | nt
Cn1nc(C(F)(F)F)c2cc(C(=O)Nc3ccc(F)cc3F)sc21 | -1.8 | -56.1 | -0.4 | 63.5 | 0.33 | 56.1
CNc1nc(-c2ccc3c(c2)CCN3S(=O)(=O)c2ccccc2)c(C)s1 | 0.2 | -25.6 | -3.2 | -6.0 | -0.35 | 25.6
CN(C)c1ccc(N=Cc2nc(-c3ccccc3)oc2O)cc1 | -10.8 | -11.9 | 3.1 | 5.7 | nt | 11.9
COc1ccccc1/C=N/NC(=O)C(=O)Nc1ccccc1OC(F)(F)C(F)F | -2.8 | -54.8 | 1.0 | 5.2 | -0.18 | 54.8
CCN1CCN(CC(O)COc2ccc(C(C)=O)cc2)CC1 (configuration not stated) | -2.6 | -4.1 | -1.3 | 0.8 | 0.4 | 4.1
O=C(CCCn1c(=O)c2cccn2c2cccnc21)NCCc1ccc(Cl)cc1 | 3.4 | -78.9 | -3.6 | 4.3 | nt | 78.8*
C#CCSc1nnc(-c2c[nH]c3ccccc23)n1C | -2.6 | 1.0 | 4.0 | 1.0 | -0.49 | -1.0
COc1cc(C(=O)N=c2sc3c(C)ccc(OC)c3n2C)cc(OC)c1OC | 4.2 | -78.0 | 2.6 | -9.6 | -2.56 | 78.0*
Cc1nn(-c2ccccc2)c(N2CCCC2)c1/C=N/NC(=O)c1cc(-c2ccccc2)nc2ccccc12 | -5.1 | -88.3 | 0.0 | 2.3 | -0.64 | 88.3*
COc1cccc(C(=O)Nc2nnc(-c3ccc(F)cc3)o2)c1 | -2.7 | 10.0 | -4.2 | 83.0* | 0.41 | -10.0
Cc1ccc(-c2csc(=Nc3cccnc3)n2CCCN2CCCC2=O)cc1C | -4.9 | 74.3* | 0.0 | -2.7 | nt | -74.3
O=C(Nc1ccccc1N1CCN(C(=O)c2ccccc2)CC1)c1cccc(Cl)c1 | 0.6 | nt | -2.2 | 25.4 | -0.5 | nt
CCc1ccc(C2NC(C(=O)O)CS2)cc1 (configuration not stated) | nt | nt | nt | nt | 1.84 | nt
N#CCc1ccc(NC(=O)/C=C/c2ccc([N+](=O)[O-])o2)cc1 | 1.8 | -32.0 | nt | 97.0* | -0.07 | 32.0
COc1ccc(NC(=O)c2cc(-c3cc(OC)c(OC)c(OC)c3)nc3ccccc23)cc1OC | -2.4 | -85.4 | -1.1 | 13.8 | nt | 85.3*
O=C(NNC(=O)c1ccccc1O)c1ccc(NS(=O)(=O)c2ccc(F)c(F)c2)cc1 | 2.3 | -84.8 | -3.1 | -5.5 | nt | 84.8*
Cc1cc(C(=O)COc2cc(F)ccc2[N+](=O)[O-])c(C)n1CC1CCCO1 (configuration not stated) | 2.0 | -11.3 | -6.0 | nt | nt | 11.3

Screening results as filed in PubChem BioAssay.
